Rate, Extent and Lag time data for one compound are collected here from ChEMBL document CHEMBL1121797, “Studies on chiral interactions of 1-(2,5-dimethoxy-4-methylphenyl)-2-aminopropane and the corresponding N-hydroxy metabolites with cytochrome P-450” (J Med Chem, 1981).

Holding throughout (assay type): ADME
The nature of data set [1]: Initial rates of formation of metabolic intermediate Cytochrome P-450 at compound concentration of 30 uM. The method in brief:
(§1)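 Rabbit liver microsomes at 2 mg protein/mL with 0.1 mM EDTA, 37 °C, substrate 30 μM. Complex formation started with 0.4 mM NADPH and followed by dual-wavelength absorbance, 457 vs 500 nm. Initial rate is the initial slope, ΔA×10^4 per nmol P-450 per min. Extent is the plateau absorbance. Lag is the time from NADPH addition to first 457-nm chromophore. Triplicate or single runs.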

Data set [2] can be described thus: Initial rates of formation of metabolic intermediate Cytochrome P-450 with compound concentration of 300 uM. The method in brief: (§2)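 Cross-inhibition in NADPH-supplemented rabbit liver microsomes at 37 °C. Preincubation with amine at 30, 150 or 300 μM while 457-nm complex formation was monitored. Once it plateaued (6–8 min), racemic hydroxylamine was added at 300 μM. Initial rate and plateau extent were read from ΔA457–500 nm vs time, per nmol P-450.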

A short description of data set [3]: Initial rates of formation of metabolic intermediate Cytochrome P-450 with compound concentration of 30 uM. The method in brief:
as §2

The nature of data set [4]: Initial rates of formation of metabolic intermediate Cytochrome P-450 with compound concentration of 150 uM. The method in brief: as §2
A short description of data set [5]: Extent rates of formation of metabolic intermediate Cytochrome P-450 at compound concentration of 30 uM. Put shortly: as §1
Data set [6] in a line: Lag time between the addition of compound (30 uM) and the first appearance of chromophore. Put shortly: as §1

Take `COc1cc(C[C@@H](C)N)c(OC)cc1C.COc1cc(C[C@H](C)N)c(OC)cc1C`: the Rate is 4.8 in data set [1], 1.2 in data set [2], 1.8 in data set [3] and 1.6 in data set [4]. Besides, the Extent in data set [5] is on record as 30. The same compound showed a Lag time in data set [6] of 138 s.
